Measurements reported in ChEMBL document CHEMBL3739352, “Anticonvulsant activity, crystal structures, and preliminary safety evaluation of N-trans-cinnamoyl derivatives of selected (un)modified aminoalkanols” (Eur J Med Chem, 2016).
Active and inactive are the calls of the source. The calls are words filed in the database; no cut-off is given here.

Experiments:
Mus musculus [1] = test: Anticonvulsant activity in albino Carworth Farms No.1 mouse assessed as protection against maximal electroshock-induced seizures at 300 mg/kg, ip after 4 hrs; format: functional, organism-based
Summary of the method: (§1)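 Mouse i.p. screen in Carworth Farms No.1 albino mice at 30, 100 or 300 mg/kg in 0.5% methylcellulose. Testing was at 0.5 and 4 h after injection, by maximal electroshock or by subcutaneous pentetrazol challenge. Scoring was number protected / number used.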

Mus musculus [2] = test: Anticonvulsant activity in albino Carworth Farms No.1 mouse assessed as protection against maximal electroshock-induced seizures at 30 mg/kg, ip after 4 hrs; format: functional, organism-based; summary of the method: as §1
Mus musculus [3] = test: Neurotoxicity in albino Carworth Farms No.1 mouse at 300 mg/kg, ip after 0.5 hrs by rotarod test; format: toxicity, organism-based; settings: in vivo
Summary of the method: (§2)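 Mice (albino Carworth Farms No.1) were dosed i.p. at 30, 100 or 300 mg/kg in 0.5% methylcellulose. They were tested 0.5 and 4 h later on a 1-inch knurled rod rotating at 6 rpm. Neurotoxicity was scored if a mouse could not stay on the rod for at least 1 min in each of three trials. Results are given as animals toxic/animals tested, with deaths noted.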

[4] = Lipophilicity of the compound using 75% methanol in water at 1 mg/ml by RT-TLC analysis; format: physicochemical; settings: buffer
Summary of the method: (§3)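 Reversed-phase TLC with a methanol–water mobile phase at the stated methanol content (v/v). Compounds were spotted from 1 mg/mL methanol solutions after 1 h chamber saturation and located under UV light. Rf was measured and RM = log(1/Rf − 1) calculated.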

[5] = Lipophilicity of the compound using 95% methanol in water at 1 mg/ml by RT-TLC analysis; format: physicochemical; settings: buffer; summary of the method: as §3
[6] = Lipophilicity of the compound using 85% methanol in water at 1 mg/ml by RT-TLC analysis; format: physicochemical; settings: buffer; summary of the method: as §3
Mus musculus [7] = test: Anticonvulsant activity in albino Carworth Farms No.1 mouse assessed as protection against maximal electroshock-induced seizures at 300 mg/kg, ip after 0.5 hrs; format: functional, organism-based; summary of the method: as §1
[8] = Lipophilicity of the compound using 90% methanol in water at 1 mg/ml by RT-TLC analysis; format: physicochemical; settings: buffer; summary of the method: as §3
Mus musculus [9] = test: Anticonvulsant activity in albino Carworth Farms No.1 mouse assessed as protection against subcutaneous dosed pentetrazol-induced seizures at 100 mg/kg, ip after 0.5 hrs; format: functional, organism-based; summary of the method: as §1
[10] = Lipophilicity of the compound at 1 mg/ml by RT-TLC analysis relative to 0% methanol; format: physicochemical; settings: methanol/water
Summary of the method: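 Reversed-phase TLC used methanol–water mobile phases of 95–65% methanol. Compounds were applied from 1 mg/mL methanol solutions after 1 h chamber saturation, with UV detection. RM = log(1/Rf − 1) was calculated at each methanol level and extrapolated linearly (RM = RM0 + bC) to 0% methanol to give RM0.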

Mus musculus [11] = test: Anticonvulsant activity in albino Carworth Farms No.1 mouse assessed as protection against maximal electroshock-induced seizures at 100 mg/kg, ip after 4 hrs; format: functional, organism-based; summary of the method: as §1
Mus musculus [12] = test: Anticonvulsant activity in albino Carworth Farms No.1 mouse assessed as protection against subcutaneous dosed pentetrazol-induced seizures at 300 mg/kg, ip after 4 hrs; format: functional, organism-based; summary of the method: as §1
Mus musculus [13] = test: Anticonvulsant activity in albino Carworth Farms No.1 mouse assessed as protection against subcutaneous dosed pentetrazol-induced seizures at 30 mg/kg, ip after 4 hrs; format: functional, organism-based; summary of the method: as §1
Mus musculus [14] = test: Anticonvulsant activity in albino Carworth Farms No.1 mouse assessed as protection against maximal electroshock-induced seizures at 100 mg/kg, ip after 0.5 hrs; format: functional, organism-based; summary of the method: as §1
Mus musculus [15] = test: Anticonvulsant activity in albino Carworth Farms No.1 mouse assessed as protection against subcutaneous dosed pentetrazol-induced seizures at 30 mg/kg, ip after 0.5 hrs; format: functional, organism-based; summary of the method: as §1
[16] = Lipophilicity of the compound using 65% methanol in water at 1 mg/ml by RT-TLC analysis; format: physicochemical; settings: buffer; summary of the method: as §3
Mus musculus [17] = test: Neurotoxicity in albino Carworth Farms No.1 mouse at 30 mg/kg, ip after 0.5 hrs by rotarod test; format: toxicity, organism-based; settings: in vivo; summary of the method: as §2
Mus musculus [18] = test: Neurotoxicity in albino Carworth Farms No.1 mouse at 100 mg/kg, ip after 0.5 hrs by rotarod test; format: toxicity, organism-based; settings: in vivo; summary of the method: as §2
Mus musculus [19] = test: Anticonvulsant activity in albino Carworth Farms No.1 mouse assessed as protection against subcutaneous dosed pentetrazol-induced seizures at 300 mg/kg, ip after 0.5 hrs; format: functional, organism-based; summary of the method: as §1
Mus musculus [20] = test: Anticonvulsant activity in albino Carworth Farms No.1 mouse assessed as protection against maximal electroshock-induced seizures at 30 mg/kg, ip after 0.5 hrs; format: functional, organism-based; summary of the method: as §1
Mus musculus [21] = test: Anticonvulsant activity in albino Carworth Farms No.1 mouse assessed as protection against subcutaneous dosed pentetrazol-induced seizures at 100 mg/kg, ip after 4 hrs; format: functional, organism-based; summary of the method: as §1
Mus musculus [22] = test: Neurotoxicity in albino Carworth Farms No.1 mouse at 300 mg/kg, ip after 4 hrs by rotarod test; format: toxicity, organism-based; settings: in vivo; summary of the method: as §2
Mus musculus [23] = test: Neurotoxicity in albino Carworth Farms No.1 mouse at 30 mg/kg, ip after 4 hrs by rotarod test; format: toxicity, organism-based; settings: in vivo; summary of the method: as §2
Mus musculus [24] = test: Neurotoxicity in albino Carworth Farms No.1 mouse at 100 mg/kg, ip after 4 hrs by rotarod test; format: toxicity, organism-based; settings: in vivo; summary of the method: as §2
Rattus norvegicus [25] = test: Anticonvulsant activity in Sprague-Dawley rat assessed as protection against maximal electroshock-induced seizures at 30 mg/kg, po after 4 hrs; format: functional, organism-based
Summary of the method: (§4)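 Sprague-Dawley rats were given 30 mg/kg p.o. in 0.5% methylcellulose. Maximal electroshock was applied at 0.25, 0.5, 1.0, 2.0 and 4 h after dosing. Results are reported as number of rats protected / number tested.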

Rattus norvegicus [26] = test: Neurotoxicity in Sprague-Dawley rat at 30 mg/kg, po after 4 hrs; format: toxicity, organism-based; settings: in vivo
Summary of the method: (§5)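 Sprague-Dawley rats were given 30 mg/kg orally in 0.5% methylcellulose. Neurotoxicity was checked at 0.25, 0.5, 1.0, 2.0 and 4 h after dosing. Results are given as number of rats showing neurotoxicity/number tested.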

Rattus norvegicus [27] = test: Neurotoxicity in Sprague-Dawley rat at 30 mg/kg, po after 0.25 hrs; format: toxicity, organism-based; settings: in vivo; summary of the method: as §5
Rattus norvegicus [28] = test: Neurotoxicity in Sprague-Dawley rat at 30 mg/kg, po after 0.5 hrs; format: toxicity, organism-based; settings: in vivo; summary of the method: as §5
Rattus norvegicus [29] = test: Anticonvulsant activity in Sprague-Dawley rat assessed as protection against maximal electroshock-induced seizures at 30 mg/kg, po after 0.25 hrs; format: functional, organism-based; summary of the method: as §4
Rattus norvegicus [30] = test: Anticonvulsant activity in Sprague-Dawley rat assessed as protection against maximal electroshock-induced seizures at 30 mg/kg, po after 1 hr; format: functional, organism-based; summary of the method: as §4
Rattus norvegicus [31] = test: Anticonvulsant activity in Sprague-Dawley rat assessed as protection against maximal electroshock-induced seizures at 30 mg/kg, po after 2 hrs; format: functional, organism-based; summary of the method: as §4
Rattus norvegicus [32] = test: Anticonvulsant activity in Sprague-Dawley rat assessed as protection against maximal electroshock-induced seizures at 30 mg/kg, po after 0.5 hrs; format: functional, organism-based; summary of the method: as §4
Rattus norvegicus [33] = test: Neurotoxicity in Sprague-Dawley rat at 30 mg/kg, po after 2 hrs; format: toxicity, organism-based; settings: in vivo; summary of the method: as §5
Rattus norvegicus [34] = test: Neurotoxicity in Sprague-Dawley rat at 30 mg/kg, po after 1 hr; format: toxicity, organism-based; settings: in vivo; summary of the method: as §5

Rm [4]	Rm [5]	Rm [6]	Rm [8]	Rm [10]	Rm [16]	SMILES	Activity (Mus musculus [1])	Activity (Mus musculus [2])	Activity (Mus musculus [3])	Activity (Mus musculus [7])	Activity (Mus musculus [9])	Activity (Mus musculus [11])	Activity (Mus musculus [12])	Activity (Mus musculus [13])	Activity (Mus musculus [14])	Activity (Mus musculus [15])	Activity (Mus musculus [17])	Activity (Mus musculus [18])	Activity (Mus musculus [19])	Activity (Mus musculus [20])	further results
-0.21	-0.63	-0.33	-0.52	1.478	0.05	CC(=O)CNC(=O)/C=C/c1ccccc1	inactive	inactive	Non-toxic	Active	inactive	inactive	inactive	inactive	inactive	inactive	Non-toxic	Non-toxic	inactive	inactive	Activity (Mus musculus [22]): Non-toxic; Activity (Mus musculus [23]): Non-toxic; Activity (Mus musculus [24]): Non-toxic; Activity (Mus musculus [21]): inactive
-0.18	-0.69	-0.27	-0.52	1.983	0.19	O=C(/C=C/c1ccccc1)NCCCCCO	inactive	inactive	Non-toxic	inactive	inactive	inactive	inactive	inactive	inactive	inactive	Non-toxic	Non-toxic	inactive	inactive	Activity (Mus musculus [22]): Non-toxic; Activity (Mus musculus [23]): Non-toxic; Activity (Mus musculus [24]): Non-toxic; Activity (Mus musculus [21]): inactive
0.05	-0.52	-0.03	-0.31	2.742	0.58	COC(=O)C(NC(=O)/C=C/c1ccccc1)C(C)C (racemic)	inactive	inactive	Non-toxic	Active	inactive	inactive	inactive	inactive	inactive	inactive	Non-toxic	Non-toxic	inactive	inactive	Activity (Mus musculus [22]): Non-toxic; Activity (Mus musculus [23]): Non-toxic; Activity (Mus musculus [24]): Non-toxic; Activity (Mus musculus [21]): inactive
-0.1	-0.58	-0.19	-0.48	2.003	0.25	CC(=O)OC(C)CNC(=O)/C=C/c1ccccc1 (racemic)	Active	inactive	Non-toxic	Active	inactive	inactive	inactive	inactive	inactive	inactive	Non-toxic	Non-toxic	Active	inactive	Activity (Rattus norvegicus [25]): inactive; Activity (Mus musculus [22]): Non-toxic; Activity (Rattus norvegicus [26]): Non-toxic; Activity (Rattus norvegicus [27]): Non-toxic; Activity (Rattus norvegicus [28]): Non-toxic; Activity (Rattus norvegicus [29]): inactive; Activity (Mus musculus [23]): Non-toxic; Activity (Rattus norvegicus [30]): inactive; Activity (Rattus norvegicus [31]): inactive; Activity (Rattus norvegicus [32]): inactive; Activity (Mus musculus [24]): Non-toxic; Activity (Rattus norvegicus [33]): Non-toxic; Activity (Rattus norvegicus [34]): Non-toxic; Activity (Mus musculus [21]): inactive

Further lines, the compound ahead of its results:

SMILES	Rm [4]	Rm [5]	Rm [6]	Rm [8]	Rm [10]	Rm [16]	Activity (Mus musculus [1])	Activity (Mus musculus [2])	Activity (Mus musculus [3])	Activity (Mus musculus [7])	Activity (Mus musculus [9])	Activity (Mus musculus [11])	Activity (Mus musculus [12])	Activity (Mus musculus [13])	Activity (Mus musculus [14])	Activity (Mus musculus [15])	Activity (Mus musculus [17])	Activity (Mus musculus [18])	Activity (Mus musculus [19])	Activity (Mus musculus [20])	further results
CCC(COC(C)=O)NC(=O)/C=C/c1ccccc1 (stereo not given)	-0.05	-0.58	-0.14	-0.43	2.118	0.29	inactive	inactive	Non-toxic	inactive	inactive	inactive	inactive	inactive	inactive	inactive	Non-toxic	Non-toxic	inactive	inactive	Activity (Mus musculus [21]): inactive
CC(C)(CO)NC(=O)/C=C/c1ccccc1	-0.14	-0.63	-0.25	-0.5	2.151	0.29	inactive	inactive	Non-toxic	Active	inactive	inactive	inactive	inactive	inactive	inactive	Non-toxic	Non-toxic	Active	inactive	Activity (Mus musculus [22]): Non-toxic; Activity (Mus musculus [23]): Non-toxic; Activity (Mus musculus [24]): Non-toxic; Activity (Mus musculus [21]): inactive
CC(=O)OCC(C)NC(=O)/C=C/c1ccccc1 (racemic)	-0.07	-0.58	-0.21	-0.48	1.88	0.19	inactive	inactive	Non-toxic	Active	inactive	inactive	inactive	inactive	Active	inactive	Non-toxic	Non-toxic	inactive	inactive	Activity (Rattus norvegicus [25]): inactive; Activity (Mus musculus [22]): Non-toxic; Activity (Rattus norvegicus [26]): Non-toxic; Activity (Rattus norvegicus [27]): Non-toxic; Activity (Rattus norvegicus [28]): Non-toxic; Activity (Rattus norvegicus [29]): inactive; Activity (Mus musculus [23]): Non-toxic; Activity (Rattus norvegicus [30]): inactive; Activity (Rattus norvegicus [31]): inactive; Activity (Rattus norvegicus [32]): inactive; Activity (Mus musculus [24]): Non-toxic; Activity (Rattus norvegicus [33]): Non-toxic; Activity (Rattus norvegicus [34]): Non-toxic; Activity (Mus musculus [21]): inactive
